Source: PubChem BioAssay
Only a selection was taken, and hits are over-represented in it overall.
HCT116 PTEN-null: growth suppression of PTEN-null HCT116, primary screen, cell-based, CellTiter-Glo | 140,000 tested, 1.2% active | viability, % at 10 µM | HCT116 PTEN-null viability, 60 h; hits give low values | AID 827, 2007;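 active = viability at or below a set limit, 4 SD under the median of all tested compounds, cut at about 3.7% in these data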;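 also: PTEN knockout HCT116 line with beta catenin targeted HCT116 as companion control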
H69AR growth 86K: proliferation blockers of H69AR lung cancer cells, primary screen, cell-based, human, 86K library; AID 598, 2007; viability, % at 10 µM; H69AR lung tumor viability, ATP luminescence, 72 h; hits give low values; 85,000 tested, 6% active;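 active = viability at or below 40%; inactive = viability above 40%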;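 also: multidrug resistant small cell line overexpressing MRP-1 efflux transporter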
Lung fibro prol: antiproliferative effect on LL 47 fibroblasts – human, LL 47 cells, CellTiter-Glo luminescence, primary screen | LL 47 human lung fibroblast viability, ATP luminescence; hits give low values | 85,000 tested, 1.1% active | viability, % at 10 µM;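 active = viability at or below 50% in the single dose screen; inactive = viability above 50%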;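 also: compound exposure lasted 72 h before the ATP readout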
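Signal: luminescent ATP detection, CellTiter-Glo; assay system: LL 47 human lung fibroblasts; input: 1,150 cells/well; incubation: overnight cell rest, 72 h compound treatment at 37 °C; measure: % viability versus median cells-only luminescence; medium: IMEM growth medium with 15% fetal bovine serum; dosing: compound addition at 0.1% DMSO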
HUVEC prolif 384: inhibitors of HUVEC proliferation, primary screen, cell-based, 384-well. CellTiter-Glo luminescence, 72 h; hits give low values. viability, % at 10 µM (by protocol). 86,000 tested, 1.1% active. AID 648, 2007;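 active = viability at or below 30%; inactive = viability above 30%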
bCat KO growth: primary screen for growth suppressors in beta-catenin knockout HCT116 cells (colon tumor, human). HCT116 beta-catenin knockout viability, CellTiter-Glo, 60 h; hits give low values. viability, % at 10 µM. 140,000 tested, 1.5% active. AID 818, 2007;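 active = viability at or under a set limit, the compound median less 4 SD, cut at about 6% in these data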
A number is an active result.

Results for CCOC(=O)C1C(=O)C=C(c2cccc(NS(C)(=O)=O)c2)CC1c1ccco1 (configuration not stated) ?
HCT116 PTEN-null: inactive; H69AR growth 86K: 37; Lung fibro prol: inactive; HUVEC prolif 384: inactive; bCat KO growth: inactive

How did O=c1cc(CN2CCN(c3ccc(F)cc3)CC2)c2cc3c(cc2o1)CCCC3 do in these assays?
HCT116 PTEN-null: inactive; H69AR growth 86K: 32; Lung fibro prol: inactive; HUVEC prolif 384: inactive; bCat KO growth: inactive

What do the screens show for `Cc1ccc(C(=O)N/N=C\c2ccc([N+](=O)[O-])s2)cn1`?
HCT116 PTEN-null: 2.6; bCat KO growth: 2.4

How did CC(=NCc1cccc(Cl)c1)c1nc(-c2ccco2)oc1O do in these assays?
HCT116 PTEN-null: inactive; bCat KO growth: inactive

How did Cc1ccc(OCCn2cc(Br)c(=O)[nH]c2=O)cc1 do in these assays?
HCT116 PTEN-null: inactive; H69AR growth 86K: inactive; Lung fibro prol: inactive; HUVEC prolif 384: inactive; bCat KO growth: inactive

Results for COCCOc1nc2c(c(=O)n(C)c(=O)n2C)n1Cc1cccc(OC)c1 ?
HCT116 PTEN-null: inactive; H69AR growth 86K: inactive; Lung fibro prol: inactive; HUVEC prolif 384: inactive; bCat KO growth: inactive

How did COCCCNC(=S)NC(=O)c1ccc(C)cc1 do in these assays?
HCT116 PTEN-null: inactive; bCat KO growth: inactive

Results for Cc1cc(C)n(-c2nc(-n3nc(C)cc3C)c3c4c(sc3n2)COC(C)(C)C4)n1 ?
HCT116 PTEN-null: inactive; H69AR growth 86K: 26; Lung fibro prol: inactive; HUVEC prolif 384: inactive; bCat KO growth: inactive

How did O=C(Nc1ccc2c(c1)OCCO2)c1ccc(Cl)c([N+](=O)[O-])c1 do in these assays?
HCT116 PTEN-null: inactive; bCat KO growth: inactive

How did O=C(CCSc1ccc(Cl)c(Cl)c1)NC12CC3CC(CC(C3)C1)C2 do in these assays?
HCT116 PTEN-null: inactive; bCat KO growth: inactive

What do the screens show for `CCOC(=O)N/N=C(\C)c1ccc(C)c([N+](=O)[O-])c1`?
HCT116 PTEN-null: inactive; bCat KO growth: inactive

How did COc1ccc(C2=Nn3c(nnc3-c3ccccn3)SC2)cc1 do in these assays?
HCT116 PTEN-null: inactive; H69AR growth 86K: 24; Lung fibro prol: inactive; HUVEC prolif 384: inactive; bCat KO growth: inactive

What do the screens show for `CCN1C(=O)/C(=C/N(C(C)=O)c2ccccc2)N(c2ccccc2)C1=S`?
HCT116 PTEN-null: inactive; H69AR growth 86K: 16; Lung fibro prol: inactive; HUVEC prolif 384: inactive; bCat KO growth: inactive

What do the screens show for `O=C(Nc1ccc(F)cc1)c1nc[nH]c1C(=O)Nc1ccc([N+](=O)[O-])cc1`?
HCT116 PTEN-null: 1.4; bCat KO growth: 1.3

Results for COc1ccccc1N1CCN(CCc2n[nH]c(=S)n2-c2ccccc2)CC1 ?
HCT116 PTEN-null: inactive; H69AR growth 86K: inactive; Lung fibro prol: inactive; HUVEC prolif 384: inactive; bCat KO growth: inactive

What do the screens show for `O=S(=O)(/C(=C/c1ccc(C(F)(F)F)cc1)c1nc2ccccc2[nH]1)c1ccccc1`?
HCT116 PTEN-null: 1.6; bCat KO growth: 1.5

What do the screens show for `CCOC(=O)C1(N(CC)CC)Sc2cc(C)ccc2NC1=O` (configuration not stated)?
HCT116 PTEN-null: inactive; H69AR growth 86K: 15.5; Lung fibro prol: inactive; HUVEC prolif 384: inactive; bCat KO growth: inactive

What do the screens show for `CC(NC(=O)c1ccccc1)c1ccc(F)cc1` (configuration not stated)?
HCT116 PTEN-null: inactive; bCat KO growth: inactive

Results for CC(C)[C@H](NC(=O)c1ccccc1)C(=O)OCC(=O)N1CC2(C)CC1CC(C)(C)C2 (some centres not stated) ?
HCT116 PTEN-null: inactive; bCat KO growth: inactive

How did CCOc1ccc(-n2c(SCC(=O)Nc3cc(C)on3)nc3c([nH]c4ccccc43)c2=O)cc1 do in these assays?
HCT116 PTEN-null: inactive; H69AR growth 86K: inactive; Lung fibro prol: inactive; HUVEC prolif 384: inactive; bCat KO growth: inactive

Results for O=C(Nc1nc(NC(=O)c2ccco2)n(-c2ccccc2)n1)c1ccccc1 ?
HCT116 PTEN-null: inactive; H69AR growth 86K: 1.4; Lung fibro prol: 35; HUVEC prolif 384: inactive; bCat KO growth: inactive

What do the screens show for `CC(=O)c1c(N2CCN(Cc3ccccc3)CC2)[nH]c(-c2ccccc2)nc1=S`?
HCT116 PTEN-null: inactive; H69AR growth 86K: 4.6; Lung fibro prol: inactive; HUVEC prolif 384: inactive; bCat KO growth: inactive

Results for Cc1ccc2oc(=O)c3cnn(CC(=O)Nc4ccccc4N4CCN(C)CC4)c3c2c1 ?
HCT116 PTEN-null: inactive; H69AR growth 86K: inactive; Lung fibro prol: 47.2; HUVEC prolif 384: 2.1; bCat KO growth: inactive

How did CN(Cc1ccc(O)cc1)C1CCCCC1 do in these assays?
HCT116 PTEN-null: inactive; H69AR growth 86K: 30; HUVEC prolif 384: inactive; bCat KO growth: inactive

How did Cc1nc2c3ccccc3nc(SCC(=O)N3CC(C)CC(C)C3)n2n1 (configuration not stated) do in these assays?
HCT116 PTEN-null: inactive; H69AR growth 86K: 20; Lung fibro prol: inactive; HUVEC prolif 384: inactive; bCat KO growth: inactive

What do the screens show for `O=C(COc1ccc(S(=O)(=O)NC2CCCCC2)cc1Cl)N1CCN(c2ccccc2)CC1`?
HCT116 PTEN-null: inactive; H69AR growth 86K: inactive; Lung fibro prol: inactive; HUVEC prolif 384: inactive; bCat KO growth: inactive

Results for O=C(NCCO)C(c1ccccc1)c1ccccc1 ?
HCT116 PTEN-null: inactive; H69AR growth 86K: 36.1; HUVEC prolif 384: inactive; bCat KO growth: inactive

What do the screens show for `NC(=O)c1oc2ccccc2c1NC(=O)c1nc2ccccc2s1`?
HCT116 PTEN-null: inactive; H69AR growth 86K: inactive; Lung fibro prol: inactive; HUVEC prolif 384: inactive; bCat KO growth: inactive

Results for CCOc1ccc(N2CCn3c2nc2c3c(=O)n(CCc3ccccc3)c(=O)n2C)cc1 ?
H69AR growth 86K: 14.7; Lung fibro prol: inactive; HUVEC prolif 384: inactive

What do the screens show for `COc1ccc(NC(=S)NC(NC(=O)c2cccc(Cl)c2)C(Cl)(Cl)Cl)c([N+](=O)[O-])c1` (configuration not stated)?
HCT116 PTEN-null: inactive; H69AR growth 86K: 2.9; Lung fibro prol: inactive; HUVEC prolif 384: 12; bCat KO growth: inactive

How did Nc1c2c(nc3ccc(Br)cc13)N(c1ccccc1)CC2 do in these assays?
HCT116 PTEN-null: inactive; H69AR growth 86K: 32; Lung fibro prol: inactive; HUVEC prolif 384: inactive; bCat KO growth: inactive

How did Cn1nc(C(F)(F)F)c(/C=N/OC(=O)c2ccccc2Cl)c1SCc1ccccc1Cl do in these assays?
HCT116 PTEN-null: inactive; bCat KO growth: inactive

How did CCC(C)(C)C1CCC(=NNC(=O)c2ccoc2C)CC1 (configuration not stated) do in these assays?
HCT116 PTEN-null: inactive; bCat KO growth: inactive

What do the screens show for `c1coc(CNc2nc(N3CCCCC3)nc3ccccc23)c1`?
HCT116 PTEN-null: inactive; H69AR growth 86K: 5.3; Lung fibro prol: inactive; HUVEC prolif 384: inactive; bCat KO growth: inactive

Results for O=C(Nc1ccccc1)c1cccc(S(=O)(=O)Oc2ccc([N+](=O)[O-])cc2)c1 ?
HCT116 PTEN-null: inactive; bCat KO growth: inactive

What do the screens show for `CCOC(=O)N1CCN(C(=O)c2ccc3c(c2)sc2nc(-c4ccc(OC)cc4)cn23)CC1`?
HCT116 PTEN-null: inactive; bCat KO growth: inactive
